The subject of assay [1] is Candida. Briefly: Antimicrobial activity against Candida sp. IMUR4249 at 300 ug/disc. The assay is classed as functional. The settings on record: read-out: IZ. Put shortly: (§1)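 Disc diffusion on agar plates inoculated with a standardized microbial suspension, with paper discs carrying known compound amounts. DMSO-only discs served as negative controls, and chloramphenicol, rifampicin (bacteria) or nistatin (fungi) as references. The read-out is the mean inhibition zone diameter in mm. Each run was done three times and repeated if results differed.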

The test system of assay [2] is Toxoplasma gondii. Nature of the assay: Inhibition of intracellular parasite Toxoplasma gondii. It is filed as functional, organism-based. Put shortly:
(§2)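 Infected Vero cultures were exposed to compound at 0.01–30 mM for 24 h, in triplicate per assay. IC50 for infected cells and intracellular parasites was derived by non-linear regression, using trypan blue exclusion.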

The test system of assay [3] is Mycolicibacterium phlei. Briefly: Antimicrobial activity against Mycobacterium phlei at 300 ug/disc. It is filed as functional. The settings on record: read-out: IZ. Put shortly:
as §1

For assay [4], the system named is Candida albicans. Briefly: Antimicrobial activity against Candida albicans at 300 ug/disc. The settings on record: read-out: IZ. It is filed as functional. Put shortly: as §1
Assay [5] has as its system Vero. Briefly: Inhibition of uninfected african green monkey Vero cells. It is filed as cell-based. As to conditions: Chlorocebus sabaeus.
The test system of assay [6] is Staphylococcus aureus. Briefly: Antimicrobial activity against Staphylococcus aureus at 300 ug/disc. It is filed as functional. The settings on record: read-out: IZ. Put shortly:
as §1

For assay [7], the system named is Toxoplasma gondii. Briefly: Antiparasitic activity against Toxoplasma gondii infected african green monkey Vero cells at 8 mM assessed as infected cells. The assay is classed as functional. Put shortly:
(§3)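 Vero cells were infected with RH-strain tachyzoites (5:1 parasite:cell) for 1 h, washed with PBS, and grown 24 h at 37 °C in medium 199 with 5% FCS. Compound was then added for 24 h. Cells were fixed with Bouin's, stained with Giemsa, and at least 400 cells were counted by light microscopy for the percentage infected. Hydroxyurea and sulfadiazine served as references.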

Assay [8] has as its system Toxoplasma gondii. Nature of the assay: Antiparasitic activity against Toxoplasma gondii infected african green monkey Vero cells at 5 mM assessed as infected cells. The assay is classed as functional. Put shortly: as §3
Assay [9] has as its system Toxoplasma gondii. Briefly: Antiparasitic activity against Toxoplasma gondii infected african green monkey Vero cells at 20 mM assessed as infected cells. The assay is classed as functional. The procedure, abridged:
as §3

Assay [10] relates to Saccharomyces cerevisiae. Briefly: Antimicrobial activity against Saccharomyces cerevisiae at 300 ug/disc. The assay is classed as functional. As to conditions: read-out: IZ. Put shortly:
as §1

The test system of assay [11] is Toxoplasma gondii. Nature of the assay: Antiparasitic activity against Toxoplasma gondii infected african green monkey Vero cells at 0.1 mM assessed as infected cells. The assay is classed as functional. The procedure, abridged:
as §3

The subject of assay [12] is Toxoplasma gondii. Briefly: Antiparasitic activity against Toxoplasma gondii infected african green monkey Vero cells at 2 mM assessed as infected cells. The assay is classed as functional. Put shortly:
as §3

Assay [13] deals with Escherichia coli. Briefly: Antimicrobial activity against Escherichia coli at 300 ug/disc. The assay is classed as functional. The settings on record: read-out: IZ. Put shortly:
as §1

Assay [14] concerns Enterococcus faecalis. Nature of the assay: Antimicrobial activity against Streptococcus faecalis at 300 ug/disc. It is filed as functional. The settings on record: read-out: IZ. Put shortly:
as §1

The test system of assay [15] is Toxoplasma gondii. Nature of the assay: Inhibition of Toxoplasma gondii infected in african green monkey Vero cells. The assay is classed as functional, organism-based. Put shortly:
as §2

Assay [16] has as its system Candida. Nature of the assay: Antimicrobial activity against Candida sp. IMUR4249. The assay is classed as functional. Put shortly:
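Tube dilution MIC, run on compounds with a disc-diffusion zone of at least 18 mm. The DMSO stock (1 mg/mL) was serially diluted to 10–220 µg/mL final in medium, and strains were inoculated at 10^8/mL. Media were tryptic soy or nutrient agar for bacteria and Sabouraud liquid for fungi, incubated 24–48 h at 37 °C (bacteria) or 30 °C (fungi). MIC is the lowest concentration giving clear tubes.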

For assay [17], the system named is Bacillus subtilis. Briefly: Antimicrobial activity against Bacillus subtilis at 300 ug/disc. It is filed as functional. As to conditions: read-out: IZ. The procedure, abridged: as §1
The subject of assay [18] is Micrococcus luteus. Nature of the assay: Antimicrobial activity against Micrococcus luteus at 300 ug/disc. The assay is classed as functional. The settings on record: read-out: IZ. The procedure, abridged: as §1
For assay [19], the system named is Candida. Briefly: Antimicrobial activity against Candida sp. IMUR720 at 300 ug/disc. It is filed as functional. The settings on record: read-out: IZ. The procedure, abridged: as §1
Assay [20] deals with Mycolicibacterium smegmatis. Briefly: Antimicrobial activity against Mycobacterium smegmatis at 300 ug/disc. It is filed as functional. As to conditions: read-out: IZ. The procedure, abridged: as §1
Assay [21] concerns Klebsiella pneumoniae. Briefly: Antimicrobial activity against Klebsiella pneumoniae at 300 ug/disc. It is filed as functional. The settings on record: read-out: IZ. Put shortly:
as §1

Assay [22] concerns Mycobacterium tuberculosis. Briefly: Antimicrobial activity against Mycobacterium tuberculosis at 300 ug/disc. It is filed as functional. The settings on record: read-out: IZ. Put shortly:
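Agar disc diffusion: paper discs loaded with compound placed on agar plates seeded with a standardised microbial suspension. DMSO-only discs served as negative control. Chloramphenicol and rifampicin (bacteria) or nistatin (fungi) gave reference zones. Read-out was mean zone of inhibition diameter (mm). Each experiment was run three times and repeated if results differed.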

Assay [23] deals with Candida. Nature of the assay: Antimicrobial activity against Candida sp. IMUR1224 at 300 ug/disc. The settings on record: read-out: IZ. The assay is classed as functional. Put shortly:
as §1

In brackets after ≈: the same amount, converted by molar mass.

A word on the IC50: it is the concentration at which inhibition is half-maximal. As a reminder, the MFC is the smallest concentration meeting the test's criterion for killing the fungus. The term MIC denotes the lowest concentration found to suppress growth. For the compound `O=C(O)CC1S/C(=N\N=C\c2ccc(Cl)cc2)N(c2ccccc2)C1=O` (configuration not stated), the zone of inhibition at 300 µg/disc was 20 mm in assay [1]; 12 mm in [3]; 8 mm in assay [4]; below 7 mm in [6]; below 7 mm in assay [10]; below 7 mm in [13]. Moreover, the zone of inhibition at 300 µg/disc is 15 mm in assay [14]; 13 mm in assay [17]; 21 mm in [18]; below 7 mm in assay [19]; 15 mm in [20]; below 7 mm in [21]. For the same compound, the zone of inhibition at 300 µg/disc in assay [22] was 17 mm; in [23], below 7 mm. The results for the IC50 in assay [2], in assay [5] and in assay [15] were 500 µM, 2000 µM and 1500 µM, respectively. The Activity in assay [7] came to 0%; in [8], 0%; in assay [9], 0%; in assay [11] it was 68.15%; in assay [12], 35.3%. This compound gave an MFC in assay [16] of 140 mg/L (≈ 361 µM). For the same compound, the minimal inhibitory concentration (MIC) in [16] amounted to 150 mg/L (≈ 387 µM).
As to `COc1ccc(/C=N/N=C2\SC(CC(=O)O)C(=O)N2c2ccccc2)c(OC)c1` (configuration not stated), the zone of inhibition at 300 µg/disc in [1] was 20 mm; in assay [3], below 7 mm; in assay [4] it was 13 mm; in assay [6], below 7 mm; in [10], 12 mm; in [13], below 7 mm. For the same compound, the zone of inhibition at 300 µg/disc is below 7 mm in assay [14]; below 7 mm in assay [17]; 15 mm in assay [18]; below 7 mm in assay [19]; below 7 mm in assay [20]; below 7 mm in assay [21]. Besides, the zone of inhibition at 300 µg/disc in assay [22] and in [23] was below 7 mm throughout. The IC50 in [2] worked out at 500 µM; in [5] it was 5000 µM; in assay [15] it was 2000 µM. The Activity in assay [7] amounted to 0%; in assay [8], 0%; in assay [9], 0%; in assay [11], 66.36%; in assay [12], 39.5%. Moreover, the MFC in assay [16] worked out at 70 mg/L (≈ 169 µM). In assay [16], this compound returned an MIC of 80 mg/L (≈ 193 µM).
Consider `O=C(O)CC1S/C(=N\N=C\c2ccc(F)cc2)N(c2ccccc2)C1=O` (configuration not stated), for which the zone of inhibition at 300 µg/disc in assay [1] is 22 mm; in assay [3] it was 7 mm; in [4], 8 mm; in assay [6], below 7 mm; in assay [10], below 7 mm; in assay [13], below 7 mm. In addition, the zone of inhibition at 300 µg/disc in assay [14] is 16 mm; in assay [17], 14 mm; in assay [18] it was 15 mm; in [19] it was below 7 mm; in [20], 12 mm; in [21], below 7 mm. Besides, the zone of inhibition at 300 µg/disc in assay [22] is 14 mm; in [23], below 7 mm. The figures for the IC50 in assay [2], in [5] and in assay [15] were 50 µM, 2000 µM and 50 µM, respectively. Moreover, the Activity was 0% in [7]; 0% in assay [8]; 0% in assay [9]; 21.7% in assay [11]; 10.2% in [12]. The minimal fungicidal concentration (MFC) in assay [16] turned out to be 70 mg/L (≈ 188 µM). The compound further gave an MIC in assay [16] of 80 mg/L (≈ 215 µM).

These data come from ChEMBL document CHEMBL1140759, “Synthesis, anti-Toxoplasma gondii and antimicrobial activities of benzaldehyde 4-phenyl-3-thiosemicarbazones and 2-[(phenylmethylene)hydrazono]-4-oxo-3-phenyl-5-thiazolidineacetic acids” (Bioorg Med Chem, 2008).
